The source made the active and inactive calls. The rule behind the calls is not given here.
Experiments:
J82 [1] = assay: Cell cycle arrest in human J82 cells assessed as accumulation at G1 phase at 5 uM incubated for 24 hrs by propidium iodide staining based flow cytometry (reference value: 69.6%); assay type: functional
Procedure, shortened: (§1)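 After 24 h exposure, cells washed in ice-cold PBS. About 2 million cells fixed in cold 70% ethanol at −20 °C for at least 24 h. Stained with 0.1% Triton X-100, 200 µg/ml RNase A and 20 µg/ml propidium iodide in PBS, 15 min at 37 °C in the dark. DNA content read by flow cytometry with doublet discrimination. Medium as untreated control, paclitaxel as G2/M control. Three independent experiments.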

A2780cisR [2] = assay: Induction of apoptosis in human A2780cisR cells assessed as increase in intracellular calcium level at 1 to 30 uM incubated for 30 mins by fluorimetry; assay type: functional, cell-based
Procedure, shortened: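 Cells seeded in 96-well plates overnight, washed twice with Krebs-HEPES buffer, loaded 1 h at 37 °C in the dark with Oregon Green BAPTA-1 AM (final 3 µM) and Pluronic F-127. Buffer replaced, PXA added, fluorescence at 544 nm recorded for 30 min, with or without 1 mM extracellular Ca2+. Three experiments, mean ± SEM.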

J82 [3] = assay: Induction of apoptosis in human J82 cells assessed as accumulation in subG1 phase at 5 uM incubated for 24 hrs by propidium iodide staining based flow cytometry relative to control; assay type: functional
Procedure, shortened: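 About 100,000 cells/well plated; after one day, treated 24 h. Cells lysed in hypotonic buffer (0.1% sodium citrate, 0.1% Triton X-100, 100 µg/ml propidium iodide) and kept overnight at 4 °C in the dark. Sub-G1 fraction measured by flow cytometry. Medium as control, cisplatin as positive control.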

A2780cisR [4] = assay: Cell cycle arrest in human A2780cisR cells assessed as accumulation at G1 phase at 5 uM incubated for 24 hrs by propidium iodide staining based flow cytometry (reference value: 68.7%); assay type: functional; procedure, shortened: as §1
J82 [5] = assay: Cell cycle arrest in human J82 cells assessed as accumulation at G1 phase at 1 uM incubated for 24 hrs by propidium iodide staining based flow cytometry (reference value: 69.6%); assay type: functional; procedure, shortened: as §1
A2780 [6] = assay: Antiproliferative activity against human A2780 cells assessed as reduction in cell viability incubated for 48 hrs by MTT assay; assay type: functional, cell-based; details: A2780, 48 h
Procedure, shortened: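 Cells seeded overnight in 96-well plates, then exposed to increasing concentrations (compound dissolved in DMSO, diluted in medium) for the stated time. MTT (5 mg/ml in PBS) added for 15 min, formazan dissolved in DMSO, absorbance read at 544 nm minus 690 nm background. IC50 = concentration giving 50% signal decrease. At least three independent experiments in triplicate.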

[7] = Potency index, ratio of cisplatin IC50 to compound IC50 for antiproliferative activity in human Cal27CisR cells assessed as reduction in cell viability incubated for 72 hrs by MTT assay; assay type: functional
Procedure, shortened: (§2)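 Cells seeded in 96-well plates overnight, exposed 72 h to increasing concentrations. MTT (5 mg/ml) added for 15 min, formazan dissolved in DMSO, absorbance read at 544 nm with 690 nm background subtracted. IC50 is the concentration reducing signal by 50%. Three independent experiments in triplicate. CisR sublines made by weekly intermittent cisplatin exposure for 24–30 weeks.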

MDA-MB-231 = assay: Potency index, ratio of cisplatin IC50 to compound IC50 for antiproliferative activity in cisplatin-resistant human MDA-MB-231 cells assessed as reduction in cell viability incubated for 72 hrs by MTT assay; assay type: functional; procedure, shortened: as §2
J82 [8] = assay: Induction of apoptosis in human J82 cells assessed as nuclear condensation by measuring reduced size and increased intensity of nuclei at 50 uM incubated for 24 hrs by hoechst 33342 staining based fluorescence microscopy; assay type: functional, cell-based
J82 [9] = assay: Induction of apoptosis in human J82 cells assessed as depolarization of mitochondrial membrane potential incubated for 2 hrs by TMRE staining based flow cytometry; assay type: functional, cell-based
Procedure, shortened: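 Cells seeded overnight; complete medium swapped for FBS-free medium just before treatment to avoid TMRE ester cleavage. Exposure to PXA for 1 h, 2 h or 24 h. TMRE staining 20 min, cells collected by trypsinisation, ΔΨm read by flow cytometry. Medium served as negative control, 20 µM CCCP as positive control. Mean ± SEM reported.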

J82 [10] = assay: Induction of apoptosis in human J82 cells assessed as depolarization of mitochondrial membrane potential at 5 to 10 uM incubated for 2 hrs by hoechst 33342 staining based fluorescence microscopy; assay type: functional
Procedure, shortened: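 J82 cells treated 2 h with PXA, then labelled 20 min with TMRE plus Hoechst 33342. ΔΨm read by high-content fluorescence imaging. Untreated medium and 20 µM CCCP served as controls.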

A2780 [11] = assay: Induction of apoptosis in human A2780 cells assessed as depolarization of mitochondrial membrane potential at 1 uM by TMRE staining based flow cytometry; assay type: functional, cell-based; details: TDE = time-dependent effect
Procedure, shortened: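 Cells seeded overnight; medium switched to FBS-free just before treatment to avoid TMRE ester cleavage. Exposure 1 h, 2 h or 24 h, then TMRE staining for 20 min. Cells trypsinized, centrifuged at 4 °C and read by flow cytometry. Medium as negative control, 20 µM CCCP as positive control. […]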

A2780cisR [12] = assay: Ratio of IC50 for antiproliferative activity in human A2780cisR cells assessed as reduction in cell viability incubated for 24 hrs by MTT assay to IC50 for antiproliferative activity in human A2780cisR cells assessed as reduction in cell viability incubated for 72 hrs by MTT assay; assay type: functional
Procedure, shortened: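 MTT assay as for the viability IC50s (overnight seeding, MTT 15 min, DMSO solubilisation, 544/690 nm), with PXA incubation for 24 h versus 72 h. IC50 is the concentration giving a 50% signal decrease. At least three independent experiments.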

A2780 [13] = assay: Induction of apoptosis in human A2780 cells assessed as decrease in claspin expression at 5 uM incubated for 24 hrs by proteome profiler analysis; assay type: functional, cell-based
Procedure, shortened: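 A2780 cells treated 24 h with 5 µM, then apoptosis-related proteins read on an antibody array (Proteome Profiler human apoptosis array) per kit instructions.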

A2780 [14] = assay: Potency index, ratio of cisplatin IC50 to compound IC50 for antiproliferative activity in human A2780 cells assessed as reduction in cell viability incubated for 72 hrs by MTT assay; assay type: functional; procedure, shortened: as §2
J82 [15] = assay: Induction of apoptosis in cisplatin resistant human J82 cells assessed as depolarization of mitochondrial membrane potential at 5 to 10 uM incubated for 2 hrs by hoechst 33342 staining based fluorescence microscopy; assay type: functional
Procedure, shortened: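 J82CisR cells exposed 2 h, then labelled with TMRE and Hoechst 33342 for 20 min. TMRE signal imaged on a high-content fluorescence imaging platform. Untreated medium control and 20 µM CCCP positive control.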

A2780 [16] = assay: Cell cycle arrest in human A2780 cells assessed as accumulation at G1 phase at 1 uM incubated for 24 hrs by propidium iodide staining based flow cytometry (reference value: 61.8%); assay type: functional; procedure, shortened: as §1
J82 [17] = assay: Induction of apoptosis in cisplatin-resistant human J82 cells assessed as nuclear condensation by measuring reduced size and increased intensity of nuclei at 30 uM incubated for 24 hrs by hoechst 33342 staining based fluorescence microscopy; assay type: functional, cell-based

CC(=O)OC[C@]12Oc3c(-c4ccc(O)c5c4O[C@@]4(COC(C)=O)C(=C(O)C[C@@H](C)[C@H]4OC(C)=O)C5=O)ccc(O)c3C(=O)C1=C(O)C[C@@H](C)[C@H]2OC(C)=O [PHOMOXANTHONE A]
Activity (J82 [1]): 68% | Activity (A2780cisR [2]): Active | Activity (J82 [3]): 53% | Activity (A2780cisR [4]): 83.3% | Activity (J82 [5]): 65% | IC50 (A2780 [6]; read-out: IC50): 1180 nM | IC50 (A2780 [6]; read-out: pIC50 (converted)): 1170 nM | Ratio IC50 [7]: 2 - 10 | Ratio IC50 (MDA-MB-231): 2 - 10 | Activity (J82 [8]): Active | Activity (J82 [9]): Dose-dependent effect | IC50 (J82 [9]; J82, 2 h): 3340 nM | Activity (J82 [10]): 100% | Activity (A2780 [11]): Tde | Ratio IC50 (A2780cisR [12]): 1.4 | Activity (A2780 [13]): Active | Ratio IC50 (A2780 [14]): 7 | Activity (J82 [15]): 100% | Activity (A2780 [16]): 63.3% | Activity (J82 [17]): Active

Source: ChEMBL document CHEMBL4396943, “The tetrahydroxanthone-dimer phomoxanthone A is a strong inducer of apoptosis in cisplatin-resistant solid cancer cells” (Bioorg Med Chem, 2019)
